Assay results as given in ChEMBL document CHEMBL2311429, “Design, synthesis and crystallographic analysis of nitrile-based broad-spectrum peptidomimetic inhibitors for coronavirus 3C-like proteases” (Eur J Med Chem, 2013).
Activity calls are given as the source filed them. The calls are words filed in the database; no cut-off is given here.

What was measured:
[1] = target: Replicase polyprotein 1ab (Severe acute respiratory syndrome-related coronavirus, UniProt P0C6X7); assay: Inhibition of SARS coronavirus 3C-like protease pretreated for 5 mins before substrate addition by fluorimetry
Caspase-3 (Homo sapiens) = target: T1, Caspase-3 (Homo sapiens) (UniProt P42574); assay: Inhibition of caspase3 (unknown origin) using Ac-DEVD-pNA as substrate at 0.5 to 256 uM after 90 mins by spectrophotometry
T1 sequence (whole entry): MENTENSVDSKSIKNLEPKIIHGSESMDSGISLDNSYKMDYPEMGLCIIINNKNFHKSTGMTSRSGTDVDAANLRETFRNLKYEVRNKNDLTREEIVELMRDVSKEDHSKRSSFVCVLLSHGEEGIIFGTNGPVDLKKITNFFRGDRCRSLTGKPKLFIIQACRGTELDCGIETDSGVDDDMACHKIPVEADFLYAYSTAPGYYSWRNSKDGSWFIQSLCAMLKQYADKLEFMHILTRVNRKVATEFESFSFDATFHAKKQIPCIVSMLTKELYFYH

[2] = Inhibition of […] bronchitis virus 3C-like protease pretreated for 5 mins before substrate addition by fluorimetry
Procedure, shortened: (§1)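 3CL protease (0.5-1 μM) preincubated 5 min with inhibitor (0.5-256 μM), then 35 μM fluorescent-protein substrate added; cleavage followed by fluorescence. IC50 from four-parameter logistic fit of activity versus inhibitor concentration.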

[3] = Inhibition of human coronavirus HKU1 3C-like protease pretreated for 5 mins before substrate addition by fluorimetry; procedure, shortened: as §1
[4] = Inhibition of human coronavirus OC43 3C-like protease pretreated for 5 mins before substrate addition by fluorimetry; procedure, shortened: as §1
[5] = Inhibition of human coronavirus […] 3C-like protease pretreated for 5 mins before substrate addition by fluorimetry; design: species or system Human coronavirus 229E; procedure, shortened: as §1

Row | SMILES | IC50 [1] | inhibition (Caspase-3 (Homo sapiens)) | IC50 [2] | IC50 [3] | IC50 [4] | IC50 [5]
1 | CC(C)C[C@H](NC(=O)[C@@H](NC(=O)[C@H](C)NC(=O)[C@H](CO)NC(=O)[C@@H](NC(=O)OCc1ccccc1)[C@@H](C)O)C(C)C)C(=O)N[C@H](C#N)CCC(N)=O | 39 µM |  |  |  |  | 
2 | CC(C)C[C@H](NC(=O)[C@@H](NC(=O)[C@H](C)NC(=O)OCc1ccccc1)C(C)C)C(=O)N[C@H](C#N)CCC(N)=O |  | inactive | 1.3 µM | 1.3 µM | 1.3 µM | 1.3 µM
3 | Cc1cc(C(=O)N[C@@H](C)C(=O)N[C@H](C(=O)N[C@@H](CC(C)C)C(=O)N[C@H](C#N)CCC(N)=O)C(C)C)no1 | 49 µM |  |  |  |  | 
